Assay results: ChEMBL document CHEMBL2176905 (J Med Chem, 2012)
Where a name gives a salt, the structure may show the parent alone. Each block holds one compound with its values, some of them ahead of it. Activity calls are given as the source filed them. No cut-off for these calls is given here. Residues, ends and D or L forms follow the SMILES beside them. *: point of attachment. PhAc = O=C(Cc1ccccc1)*; Tfa = O=C(C(F)(F)F)*; NHBu = CCCCN*

Columns and labels:
Neutrophil elastase [1] = molecular target: T1, Neutrophil elastase (Homo sapiens, UniProt P08246); assay: Inhibition of human neutrophil elastase
T1 sequence (P08246 whole entry): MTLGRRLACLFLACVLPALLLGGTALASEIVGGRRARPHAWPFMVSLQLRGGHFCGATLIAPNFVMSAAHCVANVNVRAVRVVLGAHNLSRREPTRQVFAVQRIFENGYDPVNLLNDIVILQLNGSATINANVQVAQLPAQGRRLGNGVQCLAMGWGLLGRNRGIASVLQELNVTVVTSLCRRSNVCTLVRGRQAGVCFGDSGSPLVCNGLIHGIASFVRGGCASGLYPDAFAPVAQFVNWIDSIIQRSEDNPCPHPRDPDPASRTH

Neutrophil elastase [2] = molecular target: T1, Neutrophil elastase; assay: Noncompetitive inhibition of human neutrophil elastase assessed as hydrolysis of N-succinyl-Ala-Ala-Pro-Val-p-nitroanilide incubated for 2 hrs measured for 20 mins by Dixon and Cornish-Bowden analysis
Procedure, shortened: (§1)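 Mechanism study: HNE (final 30 nM) preincubated 2 h at 25 °C with inhibitor (final 5−20 μM, 3 concentrations) in 0.1 M HEPES, 0.5 M NaCl, pH 7.25, 5.5% DMSO. Suc-Ala-Ala-Pro-Val-pNA added at two final levels, 0.0875 or 0.35 mM. Rate followed at 405 nm, 25 °C, 20 min. Duplicates; Dixon and Cornish-Bowden plots.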

[3] = molecular target: Pancreatic elastase (Sus scrofa) (UniProt P08419+P00772); assay: Inhibition of porcine pancreatic elastase assessed as hydrolysis of N-succinyl-Ala-Ala-Ala-p-nitroanilide at 100 uM incubated for 2 hrs measured for 20 mins by microplate reader analysis; type: protein assay
Procedure, shortened: (§2)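 Counter-screen in 0.1 M HEPES with 0.5 M NaCl, pH 7.25, 96-well format, duplicates. Chymotrypsin, trypsin and porcine pancreatic elastase were commercial; thrombin and plasminogen were purified in-house. Chromogenic substrate hydrolysis followed kinetically at 405 nm on a plate reader. Test compounds up to 100 μM maximum; AEBSF run as irreversible positive control with IC50 determined.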

Neutrophil elastase [4] = molecular target: T1, Neutrophil elastase; assay: Inhibition of human neutrophil elastase assessed as hydrolysis of N-succinyl-Ala-Ala-Pro-Val-p-nitroanilide incubated for 2 hrs measured for 20 mins by microplate reader analysis
Procedure, shortened: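 HNE (stock 2.8 μM in pH 5.5 acetate/0.5 M NaCl; final 30 nM) preincubated 2 h at 25 °C with inhibitor (final 0.5−50 μM, 7 concentrations) in 0.1 M HEPES, 0.5 M NaCl, pH 7.25, 5.5% DMSO. Suc-Ala-Ala-Pro-Val-pNA added (final 0.35 mM). Hydrolysis rate read kinetically at 405 nm, 25 °C, 20 min. Duplicates; IC50 derived.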

[5] = Inhibition of chymotrypsin assessed as hydrolysis of N-succinyl-Ala-Ala-Pro-Phe-p-nitroanilide incubated for 2 hrs measured for 20 mins by microplate reader analysis; procedure, shortened: as §2
Plasminogen [6] = molecular target: T2, Plasminogen (Homo sapiens, UniProt P00747); assay: Inhibition of plasmin assessed as hydrolysis of H-D-Val-L-Leu-L-Lys-p-nitroanilide at 100 uM incubated for 2 hrs measured for 20 mins by microplate reader analysis; procedure, shortened: as §2
[7] = Inhibition of trypsin assessed as hydrolysis of H-D-Pro-L-Phe-L-Arg-p-nitroanilide incubated for 2 hrs measured for 20 mins by microplate reader analysis; procedure, shortened: as §2
Prothrombin [8] = molecular target: T3, Prothrombin (Homo sapiens, UniProt P00734); assay: Inhibition of thrombin assessed as hydrolysis of H-D-Pro-L-Phe-L-Arg-p-nitroanilide incubated for 2 hrs measured for 20 mins by microplate reader analysis; procedure, shortened: as §2
[9] = molecular target: T4, Cathepsin G (Homo sapiens) (UniProt P08311); assay: Inhibition of cathepsin G assessed as hydrolysis of N-succinyl-Ala-Ala-Pro-Phe-p-nitroanilide at 100 uM incubated for 2 hrs measured for 20 mins by microplate reader analysis
T4 sequence (whole entry): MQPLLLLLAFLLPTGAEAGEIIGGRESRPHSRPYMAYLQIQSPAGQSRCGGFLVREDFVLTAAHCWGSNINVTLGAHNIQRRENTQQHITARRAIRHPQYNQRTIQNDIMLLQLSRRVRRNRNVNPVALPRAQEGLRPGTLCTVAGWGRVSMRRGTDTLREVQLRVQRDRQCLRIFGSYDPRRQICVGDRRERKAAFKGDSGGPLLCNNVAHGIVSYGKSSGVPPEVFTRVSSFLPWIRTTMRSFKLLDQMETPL

Plasminogen [10] = molecular target: T2, Plasminogen; assay: Inhibition of plasmin assessed as hydrolysis of H-D-Val-L-Leu-L-Lys-p-nitroanilide incubated for 2 hrs measured for 20 mins by microplate reader analysis
Procedure, shortened: (§3)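 Selectivity panel run in duplicate in 0.1 M HEPES with 0.5 M NaCl, pH 7.25. p-Nitroanilide release was followed kinetically at 405 nm, with inhibitor tested up to 100 μM maximum. Plasmin came from plasminogen purified in-house; porcine pancreatic elastase was commercial. IC50 values were determined.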

Pancreatic elastase = Pancreatic elastase (Sus scrofa, UniProt P08419+P00772); assay: Inhibition of porcine pancreatic elastase assessed as hydrolysis of N-succinyl-Ala-Ala-Ala-p-nitroanilide incubated for 2 hrs measured for 20 mins by microplate reader analysis; type: protein assay; procedure, shortened: as §3
[11] = Inhibition of trypsin assessed as hydrolysis of H-D-Pro-L-Phe-L-Arg-p-nitroanilide at 100 uM incubated for 2 hrs measured for 20 mins by microplate reader analysis; procedure, shortened: as §2
Prothrombin [12] = molecular target: T3, Prothrombin; assay: Inhibition of thrombin assessed as hydrolysis of H-D-Pro-L-Phe-L-Arg-p-nitroanilide at 100 uM incubated for 2 hrs measured for 20 mins by microplate reader analysis; procedure, shortened: as §2
[13] = Inhibition of chymotrypsin assessed as hydrolysis of N-succinyl-Ala-Ala-Pro-Phe-p-nitroanilide at 100 uM incubated for 2 hrs measured for 20 mins by microplate reader analysis; procedure, shortened: as §2
Neutrophil elastase [14] = molecular target: T1, Neutrophil elastase; assay: Uncompetitive inhibition of human neutrophil elastase assessed as hydrolysis of N-succinyl-Ala-Ala-Pro-Val-p-nitroanilide incubated for 2 hrs measured for 20 mins by Dixon and Cornish-Bowden analysis; procedure, shortened: as §1
[15] = Inhibition of HIV protease; design: species or system Human immunodeficiency virus
Cathepsin G = molecular target: T5, Cathepsin G (Homo sapiens, UniProt P08311); assay: Inhibition of cathepsin G assessed as hydrolysis of N-succinyl-Ala-Ala-Pro-Phe-p-nitroanilide incubated for 2 hrs measured for 20 mins by microplate reader analysis
T5 sequence (P08311 whole entry): T4 sequence (whole entry)

T2 sequence (P00747 97-580 limits assumed): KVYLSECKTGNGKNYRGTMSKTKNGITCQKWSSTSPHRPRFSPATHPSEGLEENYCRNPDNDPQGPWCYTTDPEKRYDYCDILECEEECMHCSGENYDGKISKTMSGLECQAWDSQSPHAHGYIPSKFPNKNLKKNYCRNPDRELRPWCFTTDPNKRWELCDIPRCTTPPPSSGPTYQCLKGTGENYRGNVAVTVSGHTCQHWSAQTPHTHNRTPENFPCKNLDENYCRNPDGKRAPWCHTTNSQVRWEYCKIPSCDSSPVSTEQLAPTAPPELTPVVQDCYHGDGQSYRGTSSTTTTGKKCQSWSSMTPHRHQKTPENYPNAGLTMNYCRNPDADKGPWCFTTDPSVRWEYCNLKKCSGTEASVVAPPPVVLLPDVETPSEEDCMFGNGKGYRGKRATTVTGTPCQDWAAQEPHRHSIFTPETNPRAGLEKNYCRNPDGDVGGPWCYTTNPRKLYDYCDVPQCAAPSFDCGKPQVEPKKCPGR
T2 sequence (P00747 581-810 limits assumed): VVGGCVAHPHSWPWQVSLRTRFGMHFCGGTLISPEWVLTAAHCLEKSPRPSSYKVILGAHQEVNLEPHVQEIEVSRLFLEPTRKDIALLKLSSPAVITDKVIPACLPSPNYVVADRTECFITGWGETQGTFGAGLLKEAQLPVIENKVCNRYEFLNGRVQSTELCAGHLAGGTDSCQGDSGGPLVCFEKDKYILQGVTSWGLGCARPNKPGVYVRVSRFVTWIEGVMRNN

Structure (SMILES): CCCCNC(=O)CC[Si](O)(O)[C@H](CC(C)C)NC(=O)[C@@H](NC(=O)Cc1ccc2ccccc2c1)[C@@H](C)CC
IC50 (Neutrophil elastase [1]): 0.3 µM

Structure (SMILES): CCCCNC(=O)CNC(=O)[C@H](CC(C)C)NC(=O)[C@@H](NC(=O)C(F)(F)F)[C@@H](C)CC (Tfa-Ile-Leu-Gly-NHBu)
IC50 (Neutrophil elastase [4]): > 200 µM

Structure (SMILES): CCCCNC(=O)CNC(=O)[C@H](CC(C)C)NC(=O)[C@@H](NC(=O)Cc1ccccc1)[C@@H](C)CC (PhAc-Ile-Leu-Gly-NHBu)
IC50 (Neutrophil elastase [4]): 51 µM

Structure (SMILES): CCCCNC(=O)CC[Si](O)(O)[C@H](CC(C)C)NC(=O)[C@@H](NC(C)=O)[C@@H](C)CC
IC50 (Neutrophil elastase [4]): > 200 µM

Structure (SMILES): CCCCNC(=O)CC[Si](O)(O)[C@H](CC(C)C)NC(=O)[C@@H](NC(=O)Cc1ccccc1)[C@@H](C)CC
inhibition [9]: inactive | inhibition [11]: inactive | inhibition [3]: inactive | inhibition (Prothrombin [12]): inactive | inhibition [13]: inactive | Ki (Neutrophil elastase [14]): 5 µM | IC50 (Neutrophil elastase [4]): 38 µM | inhibition (Plasminogen [6]): inactive

Structure (SMILES): CC[C@H](C)[C@H](NC(=O)Cc1ccc2ccccc2c1)C(=O)N[C@@H](CC(C)C)[Si](C)(O)O
IC50 (Neutrophil elastase [4]): 39 µM

Structure (SMILES): CCCCNC(=O)CC[Si](O)(O)[C@H](CC(C)C)NC(=O)[C@@H](NC(=O)C(F)(F)F)[C@@H](C)CC
IC50 (Neutrophil elastase [4]): 46 µM

Structure (SMILES): O=C(N[C@H]1c2ccccc2C[C@H]1O)[C@H](Cc1ccccc1)C[Si](O)(O)C[C@@H](Cc1ccccc1)C(=O)N[C@H]1c2ccccc2C[C@H]1O
Ki [15]: 0.0027 µM

Structure (SMILES): CCCCNC(=O)CNC(=O)[C@H](CC(C)C)NC(=O)[C@@H](NC(C)=O)[C@@H](C)CC (Ac-Ile-Leu-Gly-NHBu)
IC50 (Neutrophil elastase [4]): > 200 µM

Structure (SMILES): Cl.NCCc1ccc(S(=O)(=O)F)cc1 [4-AMINOETHYLBENZENESULFONYL FLUORIDE HYDROCHLORIDE]
IC50 [5]: 12 µM | IC50 (Plasminogen [10]): 240 µM | IC50 (Pancreatic elastase): 160 µM | IC50 [7]: 10 µM | IC50 (Prothrombin [8]): 62 µM | IC50 (Cathepsin G): 250 µM

Further compounds by falling IC50 (Neutrophil elastase [4]), results first:

IC50 (Neutrophil elastase [1]): 0.3 µM | inhibition [9]: inactive | inhibition [11]: inactive | inhibition [3]: inactive | inhibition (Prothrombin [12]): inactive | inhibition [13]: inactive | Ki (Neutrophil elastase [14]): 3.5 µM | IC50 (Neutrophil elastase [4]): 18 µM | inhibition (Plasminogen [6]): inactive
Structure (SMILES): CCCCNC(=O)CC[Si](O)(O)[C@@H](CC(C)C)NC(=O)[C@@H](NC(=O)Cc1ccc2ccccc2c1)[C@@H](C)CC

inhibition [9]: inactive | inhibition [11]: inactive | inhibition [3]: inactive | inhibition (Prothrombin [12]): inactive | inhibition [13]: inactive | Ki (Neutrophil elastase [14]): 4 µM | IC50 (Neutrophil elastase [4]): 16 µM | inhibition (Plasminogen [6]): inactive
Structure (SMILES): CCCCNC(=O)CC[Si](O)(O)[C@H](CC(C)C)NC(=O)[C@@H](NC(=O)c1ccc2ccccc2c1)[C@@H](C)CC

Ki (Neutrophil elastase [2]): 13 µM | inhibition [3]: inactive | IC50 (Neutrophil elastase [4]): 14 µM | IC50 [5]: 110 µM | inhibition (Plasminogen [6]): inactive | IC50 [7]: 58 µM | IC50 (Prothrombin [8]): 92 µM
Structure (SMILES): CCCCNC(=O)CC[Si](c1ccccc1)(c1ccccc1)[C@H](CC(C)C)NC(=O)[C@@H](NC(=O)Cc1ccc2ccccc2c1)[C@@H](C)CC

Ki (Neutrophil elastase [2]): 18 µM | inhibition [9]: inactive | IC50 (Neutrophil elastase [4]): 14 µM | IC50 [5]: 150 µM | IC50 (Plasminogen [10]): 99 µM | IC50 (Pancreatic elastase): 55 µM | IC50 [7]: 89 µM | IC50 (Prothrombin [8]): 100 µM
Structure (SMILES): CCCCNC(=O)CNC(=O)[C@H](CC(C)C)NC(=O)[C@@H](NC(=O)Cc1ccc2ccccc2c1)[C@@H](C)CC
